The values that follow come from ChEMBL document CHEMBL4196175, “First SAR Study for Overriding NRAS Mutant Driven Acute Myeloid Leukemia” (J Med Chem, 2018).

For data set [1], the system named is OCI-AML-3. The data set can be described thus: Growth inhibition of ACK1/GCK knockdown human OCI-AML3 cells harboring NRAS-Q61L mutant at 0.2 uM after 72 hrs by celltiter-glo assay. Format: functional, cell-based.
Data set [2] addresses T1, Mitogen-activated protein kinase kinase kinase kinase 2 (Homo sapiens, UniProt Q12851).
T1 sequence (Q12851 whole entry): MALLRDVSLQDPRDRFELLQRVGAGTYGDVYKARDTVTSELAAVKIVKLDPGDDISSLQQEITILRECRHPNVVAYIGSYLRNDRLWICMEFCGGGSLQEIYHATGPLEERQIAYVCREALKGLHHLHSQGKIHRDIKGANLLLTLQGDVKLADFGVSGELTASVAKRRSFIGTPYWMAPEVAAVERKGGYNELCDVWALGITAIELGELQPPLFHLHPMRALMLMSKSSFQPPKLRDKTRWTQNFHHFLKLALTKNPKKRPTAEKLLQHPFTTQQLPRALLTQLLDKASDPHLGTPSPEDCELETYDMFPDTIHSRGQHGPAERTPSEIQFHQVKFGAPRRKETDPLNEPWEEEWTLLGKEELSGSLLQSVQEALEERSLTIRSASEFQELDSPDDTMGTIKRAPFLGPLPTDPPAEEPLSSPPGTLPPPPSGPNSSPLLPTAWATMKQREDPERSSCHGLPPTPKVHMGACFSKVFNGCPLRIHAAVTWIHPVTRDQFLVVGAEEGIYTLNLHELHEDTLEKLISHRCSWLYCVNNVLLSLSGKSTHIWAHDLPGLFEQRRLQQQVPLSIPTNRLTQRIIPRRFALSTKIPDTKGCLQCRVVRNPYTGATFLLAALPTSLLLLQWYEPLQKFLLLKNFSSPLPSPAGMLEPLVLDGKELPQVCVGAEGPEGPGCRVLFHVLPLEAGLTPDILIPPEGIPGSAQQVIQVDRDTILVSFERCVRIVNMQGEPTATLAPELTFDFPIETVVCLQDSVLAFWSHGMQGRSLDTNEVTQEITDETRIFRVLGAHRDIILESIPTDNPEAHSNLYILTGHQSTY
Description: Inhibition of GCK (unknown origin) by radiometric biochemical kinase assay.

A short description of data set [3]: Growth inhibition of parental mouse BA/F3 cells after 72 hrs by celltiter-glo assay. Type of data set: cell-based, BaF3.
Data set [4] addresses T2, Mitogen-activated protein kinase kinase kinase kinase 2 (Mus musculus) (UniProt Q61161).
T2 sequence (whole entry): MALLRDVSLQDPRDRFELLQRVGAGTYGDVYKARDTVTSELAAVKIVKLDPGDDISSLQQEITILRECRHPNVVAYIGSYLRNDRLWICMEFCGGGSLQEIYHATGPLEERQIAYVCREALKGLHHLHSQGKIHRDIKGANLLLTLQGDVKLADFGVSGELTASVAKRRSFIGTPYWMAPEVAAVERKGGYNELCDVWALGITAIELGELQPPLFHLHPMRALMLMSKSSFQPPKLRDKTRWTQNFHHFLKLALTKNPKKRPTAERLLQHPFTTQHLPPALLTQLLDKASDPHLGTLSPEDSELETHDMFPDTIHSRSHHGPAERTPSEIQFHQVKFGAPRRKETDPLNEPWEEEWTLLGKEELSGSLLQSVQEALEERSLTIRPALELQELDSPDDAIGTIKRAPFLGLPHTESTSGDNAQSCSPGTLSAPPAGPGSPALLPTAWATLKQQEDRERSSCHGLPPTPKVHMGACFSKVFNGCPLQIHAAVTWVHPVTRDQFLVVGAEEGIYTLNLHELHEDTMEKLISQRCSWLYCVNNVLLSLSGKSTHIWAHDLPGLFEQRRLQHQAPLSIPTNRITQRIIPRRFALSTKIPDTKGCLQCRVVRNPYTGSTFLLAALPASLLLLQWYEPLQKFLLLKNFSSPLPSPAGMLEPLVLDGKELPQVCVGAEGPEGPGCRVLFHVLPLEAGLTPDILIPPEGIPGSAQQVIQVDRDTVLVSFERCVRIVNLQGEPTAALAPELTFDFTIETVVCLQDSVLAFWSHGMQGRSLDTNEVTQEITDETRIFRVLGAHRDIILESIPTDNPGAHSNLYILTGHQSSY
The data set can be described thus: Inhibition of GCK in mouse BA/F3 cells harboring NRAS-G12D mutant assessed as reduction in JNK phosphorylation at T183/Y185 at 1 uM after 2 hrs by Western blot analysis. Format: cell-based. In short, it runs like this: (§1)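 Ba/F3-NRAS-G12D or OCI-AML3 cells exposed 2 h to compounds (1 µM, or a dose series in OCI-AML3); phospho-p70S6K1, phospho-AKT S473, phospho-JNK and phospho-p38 assessed by western blot, actin as loading control.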

A short description of data set [5]: Metabolic stability in human liver microsomes assessed as compound remaining at 1 uM after 30 mins. Type of data set: ADME, microsome. Particulars: read-out: Stability.
Data set [6] has as its target T3, CYP1A2 (Homo sapiens, UniProt P05177).
T3 sequence (P05177 whole entry): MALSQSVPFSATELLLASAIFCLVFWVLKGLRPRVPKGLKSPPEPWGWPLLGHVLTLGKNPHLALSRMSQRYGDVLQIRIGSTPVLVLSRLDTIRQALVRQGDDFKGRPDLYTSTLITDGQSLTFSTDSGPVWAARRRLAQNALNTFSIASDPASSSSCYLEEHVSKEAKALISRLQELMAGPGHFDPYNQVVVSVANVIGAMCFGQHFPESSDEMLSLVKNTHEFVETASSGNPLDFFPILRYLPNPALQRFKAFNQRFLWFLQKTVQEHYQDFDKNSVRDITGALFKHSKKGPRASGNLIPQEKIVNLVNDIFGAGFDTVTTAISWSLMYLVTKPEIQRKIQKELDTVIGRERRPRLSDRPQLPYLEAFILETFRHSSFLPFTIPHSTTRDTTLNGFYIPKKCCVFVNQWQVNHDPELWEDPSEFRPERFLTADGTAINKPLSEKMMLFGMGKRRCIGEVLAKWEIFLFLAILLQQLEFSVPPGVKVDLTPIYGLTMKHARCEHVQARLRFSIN
Description: Inhibition of CYP1A2 (unknown origin) assessed as activity remaining at 10 uM relative to control. Type of data set: ADME. Particulars: read-out: Activity.

Data set [7] deals with Activated CDC42 kinase 1 (Mus musculus) (UniProt O54967). Description: Inhibition of ACK1 in mouse BA/F3 cells harboring NRAS-G12D mutant assessed as reduction in P70S6K1 phosphorylation at Thr421/Ser424 at 1 uM after 2 hrs by Western blot analysis. Type of data set: cell-based. In short, it runs like this: as §1
Chain of Activated CDC42 kinase 1 (Mus musculus) (O54967 whole entry): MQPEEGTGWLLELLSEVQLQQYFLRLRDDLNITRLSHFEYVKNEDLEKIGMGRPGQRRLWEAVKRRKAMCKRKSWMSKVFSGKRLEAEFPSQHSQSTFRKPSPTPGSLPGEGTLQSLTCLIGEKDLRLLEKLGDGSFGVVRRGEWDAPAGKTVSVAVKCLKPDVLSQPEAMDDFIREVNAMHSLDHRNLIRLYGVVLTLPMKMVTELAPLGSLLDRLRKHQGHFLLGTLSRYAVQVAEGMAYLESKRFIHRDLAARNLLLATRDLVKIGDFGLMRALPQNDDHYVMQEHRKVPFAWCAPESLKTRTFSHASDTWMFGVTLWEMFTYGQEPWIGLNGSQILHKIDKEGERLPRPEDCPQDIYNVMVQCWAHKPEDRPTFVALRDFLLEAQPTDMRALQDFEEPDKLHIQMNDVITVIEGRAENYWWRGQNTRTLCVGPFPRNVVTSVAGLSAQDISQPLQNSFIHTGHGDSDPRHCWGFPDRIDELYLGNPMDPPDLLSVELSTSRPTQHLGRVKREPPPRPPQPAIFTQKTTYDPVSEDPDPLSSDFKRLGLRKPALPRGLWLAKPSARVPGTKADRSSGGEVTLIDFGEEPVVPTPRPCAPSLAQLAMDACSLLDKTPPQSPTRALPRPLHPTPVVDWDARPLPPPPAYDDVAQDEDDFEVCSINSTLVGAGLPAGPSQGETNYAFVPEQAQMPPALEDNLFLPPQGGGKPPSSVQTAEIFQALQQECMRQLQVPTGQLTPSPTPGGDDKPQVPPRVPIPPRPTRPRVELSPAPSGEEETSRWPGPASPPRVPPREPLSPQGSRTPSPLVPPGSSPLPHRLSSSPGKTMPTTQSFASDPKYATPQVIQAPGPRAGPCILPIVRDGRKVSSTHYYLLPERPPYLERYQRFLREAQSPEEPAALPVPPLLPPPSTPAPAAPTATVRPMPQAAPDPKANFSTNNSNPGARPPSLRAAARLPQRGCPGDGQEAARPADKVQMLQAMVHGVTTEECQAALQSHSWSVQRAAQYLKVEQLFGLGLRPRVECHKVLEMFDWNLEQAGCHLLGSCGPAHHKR
Data set [8] concerns the target CYP2D6 (Homo sapiens, UniProt P10635). The data set can be described thus: Inhibition of CYP2D6 (unknown origin) assessed as activity remaining at 10 uM relative to control. Type of data set: ADME. The following applies: read-out: Activity.
The subject of data set [9] is OCI-AML-3. Description: Inhibition of anchorage-independent cell growth in human OCI-AML3 cells harboring NRAS Q61L mutant assessed as reduction in colony number at 0.1 to 1 uM after 14 days by iodonitrotetrazolium chloride staining-based soft agar assay. Format: functional. In short, it runs like this: (§2)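 OCI-AML3 cells embedded in 0.7% low-melting agar, incubated 2 weeks with compound at 0.1 or 1 µM; colony number and colony size per well measured by automated image analysis; n = 3 per condition, SD, one-way ANOVA.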

The test system of data set [10] is OCI-AML-3. The data set can be described thus: Inhibition of anchorage-independent cell growth in human OCI-AML3 cells harboring NRAS Q61L mutant assessed as reduction in colony size at 0.1 to 1 uM after 14 days by iodonitrotetrazolium chloride staining-based soft agar assay. Format: functional. A digest of the protocol: as §2

Calls of active or inactive are those of the source. The calls are words filed in the database; no cut-off is given here.

Chain of CYP2D6 (P10635 whole entry): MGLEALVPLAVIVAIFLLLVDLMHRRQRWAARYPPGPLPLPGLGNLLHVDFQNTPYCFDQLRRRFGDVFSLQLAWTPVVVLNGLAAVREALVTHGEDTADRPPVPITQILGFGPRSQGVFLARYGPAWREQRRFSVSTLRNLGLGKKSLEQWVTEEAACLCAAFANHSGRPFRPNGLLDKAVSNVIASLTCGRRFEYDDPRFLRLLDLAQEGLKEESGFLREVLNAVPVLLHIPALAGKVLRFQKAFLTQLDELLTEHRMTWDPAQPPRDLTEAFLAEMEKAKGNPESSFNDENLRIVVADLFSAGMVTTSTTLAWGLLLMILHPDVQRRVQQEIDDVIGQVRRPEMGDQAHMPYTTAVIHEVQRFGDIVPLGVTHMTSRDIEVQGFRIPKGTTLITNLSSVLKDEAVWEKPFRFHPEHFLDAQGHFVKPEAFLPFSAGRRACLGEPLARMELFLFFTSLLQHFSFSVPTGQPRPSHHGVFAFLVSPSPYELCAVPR

Consider `Cc1cc(Nc2ncc3c(n2)N(C)C(=O)N(c2cc(NC(=O)c4cccc(C(F)(F)F)c4)ccc2C)C3)n(C)n1`, for which the “growth inhibition (GI)” value in data set [1] is “Active”. This molecule also came in with an IC50 in data set [2] of 5 nM. In data set [3], the GI50 at 72 h came out at 2060 nM. The “reduction in JNK phosphorylation (active/inactive call)” value (“reduction … (active/inactive call)” for short) in data set [4] was “Active”. The remaining at 0.5 h, 1 µM in data set [5] turned out to be 69.2%. In addition, the activity at 10 µM in data set [6] is 88.2%; in data set [8] it was 72%. Moreover, in data set [7], the “reduction in P70S6K1 phosphorylation (active/inactive)” value (shortened to “reduction … (active/inactive)”) is “Active”.

As to `CCN1CCN(C(=O)c2ccc(Nc3ncc4c(n3)N(C)C(=O)N(c3cc(NC(=O)c5cccc(C(F)(F)F)c5)ccc3C)C4)cn2)CC1`, in data set [1], the “growth inhibition (GI)” value is “Active”. Further, the IC50 in [2] stood at 2 nM. The 50% growth inhibitory concentration (GI50) at 72 h in data set [3] worked out at 728 nM. Besides, in data set [4], the “reduction … (active/inactive call)” value was “Active”. Also, the remaining at 0.5 h, 1 µM in data set [5] amounted to 24.6%. The activity at 10 µM in data set [6] stood at 81.8%; in [8], 32.8%. Moreover, the “reduction … (active/inactive)” value in data set [7] was “Active”.

Consider `Cc1ccc(NC(=O)c2cccc(C(F)(F)F)c2)cc1N1Cc2cnc(N)nc2N(C)C1=O`, for which half-maximal inhibition in data set [2] (IC50) was put at 28 nM. Besides, the “growth inhibition (GI)” value in data set [9] and in data set [10] was “Active” each time. Moreover, the GI50 at 72 h in data set [3] was 2110 nM. For the same molecule, in data set [4], the “reduction … (active/inactive call)” value was “Active”. The remaining at 0.5 h, 1 µM in [5] was found to be 84.4%. In addition, the activity at 10 µM in data set [6] is 89.2%; in data set [8] it was 82.2%. Besides, the “reduction … (active/inactive)” value in data set [7] is “Active”.

In the case of `CC(=O)N1CCN(c2ccc(Nc3ncc4c(n3)N(C)C(=O)N(c3cc(NC(=O)c5cccc(C(F)(F)F)c5)ccc3C)C4)cn2)CC1`, the “growth inhibition (GI)” value in data set [1], in data set [9] and in data set [10] was “Active” each time. Further, in data set [2], 1 nM corresponded to half-maximal inhibition (IC50). Further, in data set [3], the GI50 at 72 h came to 402 nM. Further, in data set [5], the remaining at 0.5 h, 1 µM was found to be 47.3%. The activity at 10 µM in data set [6] worked out at 87.2%; in data set [8], 83.1%.

`Cc1ccc(Nc2ncc3c(n2)N(C)C(=O)N(c2cc(NC(=O)c4ccc(CN5CCC(N(C)C)C5)c(C(F)(F)F)c4)ccc2C)C3)cn1` (configuration not stated) displayed an IC50 in data set [2] of 2 nM. The “growth inhibition (GI)” value in data set [9] and in data set [10] was “Active” in each case. Also, the GI50 at 72 h in [3] turned out to be 636 nM. Besides, the “reduction … (active/inactive call)” value in data set [4] is “Active”. Moreover, in data set [5], the remaining at 0.5 h, 1 µM was 57.5%. Further, the activity at 10 µM in data set [6] stood at 67.5%; in data set [8], 4.9%. Besides, in data set [7], the “reduction … (active/inactive)” value was “Active”.
